Key:
Influenza A virus [1] = test: Antiviral activity against Influenza A virus (A/Puerto Rico/8/1934(H1N1)) infected in MDCK cells assessed as cell protection after 72 hrs by cytopathic effect assay; assay type: functional, organism-based
How it was run: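 MDCK cells incubated with test compound and influenza A virus for 72 h (3-day CPE format). Cell viability read by an ATP end point. EC50 is the concentration giving 50% cell protection; mean of N = 3 or greater.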

Influenza A virus [2] = test: Antiviral activity against Influenza A virus (A/Puerto Rico/8/1934(H1N1)) infected in cells assessed as reduction in multiplication of virus-specific RNA molecules using branched-chain DNA; assay type: functional
How it was run: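 Viral RNA replication in infected cells quantified by the bDNA QuantiGene method with strand-specific probes for positive- or negative-strand RNA. EC90 is the compound concentration giving viral RNA levels equal to 10% of control wells.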

[3] = biological target: Polymerase basic protein 2 (Influenza A virus (strain A/Puerto Rico/8/1934 H1N1), UniProt P03428); test: Binding affinity to influenza A virus (A/Puerto Rico/8/1934(H1N1)) PB2 by competition binding fluorescence polarization (FP) assay
How it was run: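 Fluorescence polarization competition binding assay measuring affinity for the cap-binding domain of the PB2 subunit.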

Sequence of Polymerase basic protein 2 (P03428 whole entry, the tested form may be a part): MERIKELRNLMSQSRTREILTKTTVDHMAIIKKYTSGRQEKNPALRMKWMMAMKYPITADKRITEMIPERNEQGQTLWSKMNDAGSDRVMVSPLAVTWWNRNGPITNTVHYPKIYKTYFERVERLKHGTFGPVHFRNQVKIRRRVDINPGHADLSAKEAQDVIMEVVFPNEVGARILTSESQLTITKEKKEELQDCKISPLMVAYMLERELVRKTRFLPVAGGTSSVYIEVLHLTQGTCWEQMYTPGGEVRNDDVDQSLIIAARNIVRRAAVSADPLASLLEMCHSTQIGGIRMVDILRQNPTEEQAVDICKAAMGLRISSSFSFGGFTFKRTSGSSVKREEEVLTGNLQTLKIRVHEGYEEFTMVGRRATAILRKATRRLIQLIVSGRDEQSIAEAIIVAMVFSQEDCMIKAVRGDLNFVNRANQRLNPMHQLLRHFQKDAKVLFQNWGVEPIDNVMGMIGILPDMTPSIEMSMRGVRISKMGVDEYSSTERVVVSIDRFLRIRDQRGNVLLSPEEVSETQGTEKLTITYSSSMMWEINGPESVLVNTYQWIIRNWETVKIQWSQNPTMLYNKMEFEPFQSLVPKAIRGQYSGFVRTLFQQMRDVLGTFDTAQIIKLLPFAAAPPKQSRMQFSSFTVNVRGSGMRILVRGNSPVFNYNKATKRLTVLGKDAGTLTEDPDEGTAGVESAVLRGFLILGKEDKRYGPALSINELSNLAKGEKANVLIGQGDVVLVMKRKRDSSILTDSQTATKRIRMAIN

Compound	EC50 (Influenza A virus [1])	EC90 (Influenza A virus [2])	Kd [3]
Cn1cncc1C(=O)N[C@@H]1CCC[C@H](Nc2nc(-c3c[nH]c4ncc(Cl)cc34)ncc2F)C1	0.002 µM	0.003 µM	0.02 µM
O=C(O)[C@H]1[C@H]2CC[C@H](C2)[C@@H]1Nc1nc(-c2c[nH]c3ncc(Cl)cc23)ncc1F (racemic)	< 0.002 µM	0.006 µM	< 0.002 µM
Fc1cnc(-c2c[nH]c3ncc(Cl)cc23)nc1NC1CCCCC1	1.64 µM	2.37 µM	0.3 µM
CCc1cnc2[nH]cc(-c3ncc(F)c(N[C@H]4CCC[C@@H](NC(=O)N5CCOCC5)C4)n3)c2c1	0.025 µM	0.26 µM	–
CC(=O)N[C@H]1CCCC[C@@H]1Nc1nc(-c2c[nH]c3ncc(Cl)cc23)ncc1F	0.044 µM	1.46 µM	0.1 µM
C[C@H](Nc1nc(-c2c[nH]c3ncc(Cl)cc23)ncc1F)C(=O)N(C)C	0.51 µM	1.13 µM	0.1 µM
O=C(O)[C@H]1[C@@H]2CC[C@@H](C2)[C@@H]1Nc1nc(-c2c[nH]c3ncc(Cl)cc23)ncc1F (racemic)	0.008 µM	0.021 µM	< 0.002 µM
Fc1cnc(-c2c[nH]c3ncc(Cl)cc23)nc1NC1CCCC1	> 20 µM	> 10 µM	0.7 µM
O=C(N[C@@H]1CCC[C@H](Nc2nc(-c3c[nH]c4ncccc34)ncc2F)C1)N1CCOCC1	0.098 µM	0.2 µM	–
N[C@@H]1CCCC[C@H]1Nc1nc(-c2c[nH]c3ncc(Cl)cc23)ncc1F	> 20 µM	–	4.9 µM
CC(=O)N1CCC[C@H](CNc2nc(-c3c[nH]c4ncc(Cl)cc34)ncc2F)C1	0.4 µM	0.54 µM	0.3 µM
COCC(=O)N[C@@H]1CCC[C@H](Nc2nc(-c3c[nH]c4ncc(Cl)cc34)ncc2F)C1	0.044 µM	0.02 µM	0.07 µM
CC(=O)c1cnc2[nH]cc(-c3ncc(F)c(N[C@H]4CCC[C@@H](NC(=O)N5CCOCC5)C4)n3)c2c1	> 10 µM	> 3 µM	–
O=C(NC1CCOCC1)N[C@@H]1CCC[C@H](Nc2nc(-c3c[nH]c4ncc(F)cc34)ncc2F)C1	0.06 µM	0.16 µM	0.4 µM
CC(=O)N[C@@H]1CCC[C@H](Nc2nc(-c3c[nH]c4ncc(Cl)cc34)ncc2F)C1	0.036 µM	0.025 µM	0.07 µM
N[C@H]1CCCC[C@@H]1Nc1nc(-c2c[nH]c3ncc(Cl)cc23)ncc1F	0.62 µM	2.48 µM	0.09 µM
O=C(CN1CCOCC1)N[C@@H]1CCC[C@H](Nc2nc(-c3c[nH]c4ncc(Cl)cc34)ncc2F)C1	0.1 µM	0.38 µM	0.2 µM
COCC(=O)N[C@@H]1CCC[C@H](Nc2nc(-c3c[nH]c4ncc(F)cc34)ncc2F)C1	0.045 µM	0.09 µM	0.2 µM
CC(O)C(=O)N[C@@H]1CCC[C@H](Nc2nc(-c3c[nH]c4ncc(Cl)cc34)ncc2F)C1 (some centres undefined)	0.086 µM	0.24 µM	0.4 µM
CN(C)c1cnc2[nH]cc(-c3ncc(F)c(N[C@H]4CCC[C@@H](NC(=O)N5CCOCC5)C4)n3)c2c1	1.26 µM	> 3 µM	–
COc1cnc2[nH]cc(-c3ncc(F)c(N[C@H]4CCC[C@@H](NC(=O)N5CCOCC5)C4)n3)c2c1	0.095 µM	0.17 µM	–
NC(=O)[C@H]1CCCC[C@@H]1Nc1nc(-c2c[nH]c3ncc(Cl)cc23)ncc1F (racemic)	–	3.13 µM	0.03 µM
COCC[C@]1(C(=O)O)CCCC[C@@H]1Nc1nc(-c2c[nH]c3ncc(Cl)cc23)ncc1F (racemic)	0.018 µM	0.09 µM	0.009 µM
C[C@]1(C(=O)O)CCCC[C@@H]1Nc1nc(-c2c[nH]c3ncc(F)cc23)ncc1F	0.018 µM	0.14 µM	< 0.002 µM
CN(C)C(=O)N[C@@H]1CCC[C@H](Nc2nc(-c3c[nH]c4ncc(F)cc34)ncc2F)C1	0.002 µM	0.006 µM	0.4 µM
Fc1cnc(-c2c[nH]c3ncc(Cl)cc23)nc1NC1CCCNC1 (centres undefined)	1.87 µM	–	–

Source: ChEMBL document CHEMBL3352362, “Discovery of a novel, first-in-class, orally bioavailable azaindole inhibitor (VX-787) of influenza PB2” (J Med Chem, 2014)
